Test results: ChEMBL document CHEMBL1150427, “Hybrids of 1-deoxynojirimycin and aryl-1,2,3-triazoles and biological studies related to angiogenesis” (Bioorg Med Chem, 2008)
Calls of active or inactive are those of the source. The rule behind the calls is not given here.

How the values were obtained:
[1] = (§1) Inhibition of Bacillus stearothermophilus alpha glucosidase; set-up: species or system Geobacillus stearothermophilus
[2] = system: BAEC; experiment: Inhibition of angiogenesis in BAEC assessed as inhibition of endothelial tube formation at 0.2 mM after 24 hrs; type: functional; details: Bos taurus
Outline: (§2)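 BAECs were pretreated with compound for 24 h, then resuspended at 3×10⁴ cells/0.1 ml in RPMI 1640 with 10 ng/ml bFGF plus compound; controls received bFGF alone. Cells were layered on polymerised growth-factor-reduced Matrigel and incubated for 8 h at 37 °C in 5% CO₂. Tubes were counted by light microscopy in at least five fields and averaged. Each compound was tested at least twice.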

[3] = system: BAEC; experiment: Inhibition of angiogenesis in BAEC assessed as inhibition of endothelial tube formation at 0.1 mM after 24 hrs; type: functional; details: Bos taurus; outline: as §2
[4] = Cell cycle arrest in BAEC assessed as accumulation at G0/G1 phase at 200 uM after 24 hrs by flow cytometer relative to control; type: functional, cell-based; details: Bos taurus
Outline: (§3)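 BAECs were seeded overnight in RPMI 1640 with 10% FBS, then exposed to compound for 24 h with a DMSO control. Cells were trypsinised, washed in DPBS and fixed in 70% ethanol at −20 °C for at least 2 h. They were treated with 200 µg/ml RNase A at 25 °C for 30 min, then stained with 50 µg/ml propidium iodide at 4 °C for 30 min. DNA content of 10,000 nuclei was read by flow cytometry, and G0/G1, S and G2/M percentages were derived. Each experiment was run at least twice.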

[5] = Cell cycle arrest in BAEC assessed as accumulation at S phase at 200 uM after 24 hrs by flow cytometer relative to control; type: functional, cell-based; details: Bos taurus; outline: as §3
[6] = Cell cycle arrest in BAEC assessed as accumulation at G2/M phase at 200 uM after 24 hrs by flow cytometer relative to control; type: functional, cell-based; details: Bos taurus; outline: as §3
[7] = system: BAEC; experiment: Effect on cell cycle of BAEC assessed as induction of G1 phase arrest at 200 uM after 24 hrs by flow cytometer relative to control; type: functional, cell-based; details: Bos taurus; outline: as §3
[8] = system: BAEC; experiment: Inhibition of cyclin D1 expression in BAEC at 200 uM after 24 hrs by Western blot; type: functional, cell-based; details: Bos taurus
Outline: (§4)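 BAECs were treated at 0, 100 or 200 µM for 24 h, then lysed in RIPA buffer with protease inhibitors. Protein was quantified by micro-BCA. Lysates were separated by SDS–PAGE and transferred to PVDF, then probed overnight at 4 °C with antibodies to cyclin D1, ERK, phospho-ERK and β-actin (loading control). Detection used HRP secondaries and ECL. Experiments were repeated at least twice.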

[9] = system: BAEC; experiment: Inhibition of cyclin D1 expression in BAEC at 100 uM after 24 hrs by Western blot; type: functional, cell-based; details: Bos taurus; outline: as §4
[10] = species on record: Bos taurus; experiment: Inhibition of ERK1/2 phosphorylation in BAEC at 100 uM after 24 hrs by Western blot; outline: as §4
[11] = system: BAEC; experiment: Inhibition of ERK1/2 levels in BAEC at 100 uM after 24 hrs by Western blot; type: functional, cell-based; details: Bos taurus; outline: as §4
[12] = system: BAEC; experiment: Inhibition of stress fiber assembly in BAEC by fluorescence staining with FITC phalloidin; type: functional, cell-based; details: Bos taurus
Outline: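 BAECs were grown overnight on glass coverslips, then exposed to compound for 24 h. Cells were fixed in 4% paraformaldehyde, permeabilised with 0.1% Triton X-100 and blocked with 1% BSA. F-actin was stained with FITC-phalloidin (2 µg/ml, 30 min) and imaged by confocal microscopy at 40× oil. Experiments were repeated at least twice.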

[13] = system: BAEC; experiment: Increase in FITC-labeled concanavalin A binding to BAEC at 50 uM after 24 hrs by flow cytometer; type: functional; details: Bos taurus
Outline: (§5)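 Cultured BAECs were exposed to compound (50 µM) for 24 h, harvested and washed in DPBS. About 5×10⁵ cells were incubated in DPBS/1% BSA with 2 µg/mL FITC-labelled Con A or L-PHA for 1 h at 4 °C, washed twice, and fluorescence histograms were recorded by FACS. Each experiment was done at least twice.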

[14] = system: BAEC; experiment: Decrease in FITC-labeled phytohemagglutininin-L binding to BAEC at 50 uM after 24 hrs by flow cytometer; type: functional, cell-based; details: Bos taurus; outline: as §5
[15] = species on record: Bos taurus; experiment: Inhibition of ERK1/2 phosphorylation in BAEC at 200 uM after 24 hrs by Western blot; outline: as §4
[16] = system: BAEC; experiment: Inhibition of ERK1/2 levels in BAEC at 200 uM after 24 hrs by Western blot; type: functional, cell-based; details: Bos taurus; outline: as §4
[17] = Growth inhibition of BAEC after 48 hrs by MTT assay; set-up: species or system Bos taurus; details: cattle
Outline: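 BAECs (3×10³ per well) were seeded overnight in RPMI 1640 with 10% FBS, then given compounds at 10⁻⁶–10⁻³ M for 48 h. MTT was added to a final 0.5 mg/mL for 3 h at 37 °C. Formazan was dissolved in DMSO and read at 570 nm. Samples were run in quadruplicate, with at least two independent experiments.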

[18] = system: Geobacillus stearothermophilus; experiment: as §1

Row | IC50 [1] [nM] | Activity [13] | Activity [14] | SMILES | Activity [2] | other results
1 | 1150 | Active | inactive | OC[C@@H]1[C@@H](O)[C@H](O)[C@@H](O)CN1CCCCCCCCOc1cccc(-c2cnn[nH]2)c1 | Active | Activity [3]: inactive; Activity [4]: 87.6%; Activity [5]: 3.9%; Activity [6]: 6.2%; Activity [7]: Active; Activity [8]: Active; Activity [9]: Active; Activity [10]: inactive; Activity [11]: inactive; Activity [12]: Active; Activity [15]: inactive; Activity [16]: inactive
2 | 1670 | Active | inactive | OC[C@H]1NC[C@H](O)[C@@H](O)[C@@H]1O [DUVOGLUSTAT] | inactive | Activity [17]: Not Active
3 | 6070 | Active | inactive | OC[C@@H]1[C@@H](O)[C@H](O)[C@@H](O)CN1CCCCOc1cccc(-c2cnn[nH]2)c1 | inactive | 
4 | 2410 | Active | inactive | OC[C@@H]1[C@@H](O)[C@H](O)[C@@H](O)CN1CCCCCCOc1cccc(-c2cnn[nH]2)c1 | inactive | 
5 |  |  |  | COc1cccc(-c2cnn[nH]2)c1 | inactive | Activity [18]: inactive
